Assay results from different studies.
Compare with care: the assays were run in different laboratories.
Target: Insulin receptor (INSR, Homo sapiens, UniProt P06213)

`C#Cc1n[nH]c2c(-c3cn([C@@H](C)c4ccccn4)c(=O)[nH]c3=O)cc(F)cc12` gave an inhibition of 9% (enzyme activity; inhibitor; 0.1 µM).
`Cn1cc(-c2cccc(N3CCc4c(sc5c4CC(C)(C)C5)C3=O)c2CO)cc(Nc2ccncn2)c1=O` gave an inhibition of 6% (enzyme activity; inhibitor; 1 µM).
For `O=c1[nH]c2ccccc2n1C1CCN(Cc2ccc(-c3[nH]c4cc5ncnc5cc4nc3-c3ccccc3)cc2)CC1`, the remaining signal was 102% (cell-free assay; 0.5 µM).
With `Cc1nn(C)cc1-c1nc2c(N3CCN(Cc4ccc(Cl)cc4)CC3)c(Cl)cnc2[nH]1` the remaining binding was 100% (binding; competition with immobilised ligand; 1 µM).
`Cn1cc(-c2cc(F)cc(N3CCn4c(cc5c4CCCC5)C3=O)c2CO)cc(Nc2ccc(N3CCN(C4COC4)CC3)cn2)c1=O` has an inhibition of 8% (enzyme activity; inhibitor; 0.1 µM).
`N#CC1(c2ccccn2)CCN(Cc2cc(C(=O)O)c(=O)n3ccccc23)CC1` gave a remaining binding of 74% (cell-free assay; competition with immobilised ligand; 1 µM).
For `c1ccc(C(NCCNC(c2ccccc2)c2ccccc2)c2ccccc2)cc1`, the inhibition was -6% (enzyme activity; inhibitor; 10 µM).
`C#Cc1n[nH]c2c(-c3cn([C@@H](C)c4ccccc4)c(=O)[nH]c3=O)cc(F)cc12` has an inhibition of 7.7% (enzyme activity; inhibitor; 0.1 µM).
For `Cc1ncc(C)n2nc(/C=C/c3nc(N4CCCC4)cc(N4CCOCC4)n3)nc12`, the inhibition was 37% (enzyme activity; inhibitor; 10 µM).
With `C[C@H](C(=O)N[C@H]1COc2ccccc2[C@@H]1S(C)(=O)=O)c1ccc(F)cc1` the inhibition was -14% (enzyme activity; inhibitor; 10 µM).
The remaining binding of `Cn1cncc1[C@@](O)(COc1ccc(C#N)cc1-c1ccc(OC(F)(F)F)cc1)c1ccc(C#N)cc1` is reported as 84% (cell-free assay; competition with immobilised ligand; 1 µM).
The remaining binding of `COc1ncccc1-c1cnn2ccc(N3CCN(C(=O)OC(C)C)CC3)nc12` is reported as 95% (binding; competition with immobilised ligand; 1 µM).
`CC(C)(C)c1cc(C=C(C#N)C#N)cc(Br)c1O` gave a remaining activity of 105% (enzyme activity; inhibitor; 0.5 µM).
With `Nc1ncc(-c2nc(N3CCOCC3)nc(N3CCOCC3)n2)c(C(F)F)n1` the remaining binding was 50% (cell-free assay; competition with immobilised ligand; 10 µM).
With `O=C(Nc1cccnn1)N1CCN([C@@H]2CCOc3cc(C(F)(F)F)ccc32)CC1` the inhibition was 14% (enzyme activity; inhibitor; 20 µM).
